A word on the inhibition: it is how much of the control response was suppressed. A low value points to little suppression.

Where a SMILES comes first, the peptide text is derived from it. Bridges are numbered along the chain shown (N, C = ends). [ ]: non-standard residue; d: D form.

What all share (format): functional
Experiment [1] relates to A-431. Briefly: Antiproliferative activity against human A431 cells at 25 uM after 48 hrs by MTT assay. The note with it: A-431, 48 h. The gist of the method:
(§1)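 MTT read-out: mitochondrial dehydrogenase reduces MTT to formazan in viable cells, cells solubilized with DMSO, absorbance read at 540 nm on an ELISA reader. Cycloheximide and a reference peptide run as positive controls. Values given as % inhibition of cellular proliferation, mean ± SE.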

Experiment [2] deals with A-431. Nature of the experiment: Antiproliferative activity against human A431 cells at 50 uM after 48 hrs by MTT assay. The note with it: A-431, 48 h. The method in brief: as §1
On the technique in general: Tetrazolium dyes change colour on reduction, which living cells bring about.

Experiment [3] deals with A-431. Nature of the experiment: Antiproliferative activity against human A431 cells at 10 uM after 48 hrs by MTT assay. Conditions: A-431, 48 h. The gist of the method: as §1
Experiment [4] deals with SW480. Nature of the experiment: Antiproliferative activity against human SW480 cells at 50 uM after 48 hrs by MTT assay. The note with it: SW480, 48 h. The method in brief: as §1
Experiment [5] relates to SW480. Briefly: Antiproliferative activity against human SW480 cells at 10 uM after 48 hrs by MTT assay. Conditions: SW480, 48 h. The method in brief: as §1
The subject of experiment [6] is SW480. Briefly: Antiproliferative activity against human SW480 cells at 25 uM after 48 hrs by MTT assay. The note with it: SW480, 48 h. The gist of the method: as §1

In the case of `CC(C)(C)OC(=O)N[C@@H](Cc1ccc(O)cc1)C(=O)N[C@H](Cc1c[nH]c2ccccc12)C(=O)N[C@@H](CCCCNC(=O)OCc1ccccc1)C(=O)O`, in the experiment on A-431 [1], the inhibition at 25 µM was 0%. The inhibition at 50 µM in the experiment on A-431 [2] stood at 2%. This molecule also yielded an inhibition at 10 µM in the experiment on A-431 [3] of 0%.
The molecule `N[C@@H](Cc1ccc(O)cc1)C(=O)N[C@H](Cc1c[nH]c2ccccc12)C(=O)O` had an inhibition at 25 µM in the experiment on A-431 [1] of 8%. In the experiment with A-431 [2], this molecule had an inhibition at 50 µM of 11%. Moreover, in the experiment on A-431 [3], the inhibition at 10 µM is 0%.
As for `CC(C)(C)OC(=O)N[C@@H](Cc1ccc(O)cc1)C(=O)N[C@H](Cc1c[nH]c2ccccc12)C(=O)N[C@@H](CCCCNC(=O)OCc1ccccc1)C(=O)OCC1c2ccccc2-c2ccccc21`, the inhibition at 25 µM in the experiment with A-431 [1] worked out at 7%. For the same molecule, in the experiment with A-431 [2], the inhibition at 50 µM amounted to 7%. For the same molecule, testing at 10 µM in the experiment on A-431 [3] gave an inhibition of 2%.
Take `N[C@@H](Cc1ccc(O)cc1)C(=O)N[C@H](Cc1c[nH]c2ccccc12)C(=O)N[C@@H](CCCCNC(=O)OCc1ccccc1)C(=O)O`: 25 µM produced 0% inhibition with A-431 [1]. Besides, at 50 µM the inhibition with A-431 [2] was 0%. In addition, the inhibition at 10 µM in the experiment with A-431 [3] came to 0%.
As to `C[C@@H]1C[C@@H]([C@H](O)CC2CC(=O)NC(=O)C2)C(=O)[C@@H](C)C1` [CYCLOHEXIMIDE], the inhibition at 50 µM was found to be 92% with SW480 [4] and 80% in the experiment with A-431 [2]. Also, the figures for the inhibition at 25 µM with A-431 [1] and in the experiment with SW480 [6] were 70% and 85%, respectively. Besides, the inhibition at 10 µM came to 68% with SW480 [5] and 40% in the experiment on A-431 [3].
As to `C[C@@H](O)[C@H](NC(=O)[C@@H]1CSSC[C@H](NC(=O)[C@H](N)Cc2ccccc2)C(=O)N[C@@H](Cc2ccc(O)cc2)C(=O)N[C@H](Cc2c[nH]c3ccccc23)C(=O)N[C@@H](CCCCN)C(=O)N1)C(N)=O` [TT-232] (H-[dF]CY[dW]KCT-NH2; disulfide 2-6), the inhibition at 50 µM with SW480 [4] came out at 88%; with A-431 [2], 80%. In addition, the inhibition at 25 µM was determined as 60% with A-431 [1] and 47% in the experiment with SW480 [6]. Further, the inhibition at 10 µM with SW480 [5] came to 13%; in the experiment on A-431 [3], 50%.

The values are drawn from ChEMBL document CHEMBL1156634, “Synthesis of somatostatin analogues containing C-terminal adamantane and their antiproliferative properties” (2008).
